Reference: ChEMBL document CHEMBL5058577, “EUbOPEN Chemogenomics Library 2 (Multiplex)” (2022)

Test system: U2OS
Test: Multiplex assay against U2OS
Assay type: toxicity, cell-based
Conditions: human
How it was run: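 Cells were classed with CellPathfinder machine-learning gating, first as Hoechst high-intensity objects or normal cells, then (normal cells) as healthy, pyknosed or fragmented nuclei, and finally (pyknosed cells) as mitotic or apoptotic. Staining of live cells at seeding used Hoechst33342, BioTracker Green Microtubule Cytoskeleton Dye, MitoTracker Red and Annexin V Alexa Fluor 680, with imaging on a CQ1 microscope at 37°C and 5% CO2 after compound addition. Tubulin, mitochondrial-mass and membrane-permeability phenotypes are per cents of healthy-nucleus cells.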

[1] = 12 h, 1 µM, compound concentration 1 uM, replicate 1
[2] = 12 h, 1 µM, compound concentration 1 uM, replicate 2
[3] = 12 h, 10 µM, compound concentration 10 uM, replicate 1
[4] = 12 h, 10 µM, compound concentration 10 uM, replicate 2
[5] = 24 h, 1 µM, compound concentration 1 uM, replicate 1
[6] = 24 h, 1 µM, compound concentration 1 uM, replicate 2
[7] = 24 h, 10 µM, compound concentration 10 uM, replicate 1
[8] = 24 h, 10 µM, compound concentration 10 uM, replicate 2
[9] = 48 h, 1 µM, compound concentration 1 uM, replicate 1
[10] = 48 h, 1 µM, compound concentration 1 uM, replicate 2
[11] = 48 h, 10 µM, compound concentration 10 uM, replicate 1
[12] = 48 h, 10 µM, compound concentration 10 uM, replicate 2

## Cl.N=C(N)NC(=O)Cc1c(Cl)cccc1Cl [GUANFACINE HYDROCHLORIDE]
[1]
  Population Apoptotic (%): 80%
  Population Fragmented Nuclei (%): 28%
  Population Healthy Nuclei (%): 55%
  Population Hoechst High Intensity Objects (%): 4%
  Population Membrane Permeable-Phenotype (%): 5%
  Population Mitochondria Different-Phenotype (%): 1%
  Population Mitotic Cells (%): 19%
  Population Normal (%): 95%
  Population Pyknosed Nuclei (%): 16%
  Population Tubulin-Different-Phenotype (%): 2%
  Total Cell Count: 165
[2]
  Population Apoptotic (%): 100%
  Population Fragmented Nuclei (%): 20%
  Population Healthy Nuclei (%): 72%
  Population Hoechst High Intensity Objects (%): 2%
  Population Membrane Permeable-Phenotype (%): 8%
  Population Mitochondria Different-Phenotype (%): 2%
  Population Mitotic Cells (%): 0%
  Population Normal (%): 97%
  Population Pyknosed Nuclei (%): 7%
  Population Tubulin-Different-Phenotype (%): 6%
  Total Cell Count: 129
[3]
  Population Apoptotic (%): 87%
  Population Fragmented Nuclei (%): 27%
  Population Healthy Nuclei (%): 61%
  Population Hoechst High Intensity Objects (%): 1%
  Population Membrane Permeable-Phenotype (%): 10%
  Population Mitochondria Different-Phenotype (%): 3%
  Population Mitotic Cells (%): 12%
  Population Normal (%): 98%
  Population Pyknosed Nuclei (%): 11%
  Population Tubulin-Different-Phenotype (%): 7%
  Total Cell Count: 280
[4]
  Population Apoptotic (%): 77%
  Population Fragmented Nuclei (%): 18%
  Population Healthy Nuclei (%): 74%
  Population Membrane Permeable-Phenotype (%): 12%
  Population Mitochondria Different-Phenotype (%): 7%
  Population Mitotic Cells (%): 22%
  Population Pyknosed Nuclei (%): 7%
  Population Tubulin-Different-Phenotype (%): 10%
  Total Cell Count: 130
[5]
  Population Apoptotic (%): 75%
  Population Fragmented Nuclei (%): 32%
  Population Healthy Nuclei (%): 56%
  Population Hoechst High Intensity Objects (%): 3%
  Population Membrane Permeable-Phenotype (%): 5%
  Population Mitochondria Different-Phenotype (%): 3%
  Population Mitotic Cells (%): 25%
  Population Normal (%): 96%
  Population Pyknosed Nuclei (%): 10%
  Population Tubulin-Different-Phenotype (%): 2%
  Total Cell Count: 194
[6]
  Population Apoptotic (%): 83%
  Population Fragmented Nuclei (%): 18%
  Population Healthy Nuclei (%): 74%
  Population Hoechst High Intensity Objects (%): 0%
  Population Membrane Permeable-Phenotype (%): 8%
  Population Mitochondria Different-Phenotype (%): 4%
  Population Mitotic Cells (%): 16%
  Population Normal (%): 99%
  Population Pyknosed Nuclei (%): 7%
  Population Tubulin-Different-Phenotype (%): 5%
  Total Cell Count: 160
[7]
  Population Apoptotic (%): 84%
  Population Fragmented Nuclei (%): 25%
  Population Healthy Nuclei (%): 64%
  Population Hoechst High Intensity Objects (%): 0%
  Population Membrane Permeable-Phenotype (%): 9%
  Population Mitochondria Different-Phenotype (%): 2%
  Population Mitotic Cells (%): 15%
  Population Normal (%): 99%
  Population Pyknosed Nuclei (%): 9%
  Population Tubulin-Different-Phenotype (%): 4%
  Total Cell Count: 326
[8]
  Population Apoptotic (%): 83%
  Population Fragmented Nuclei (%): 15%
  Population Healthy Nuclei (%): 76%
  Population Hoechst High Intensity Objects (%): 2%
  Population Membrane Permeable-Phenotype (%): 10%
  Population Mitochondria Different-Phenotype (%): 4%
  Population Mitotic Cells (%): 16%
  Population Normal (%): 97%
  Population Pyknosed Nuclei (%): 7%
  Population Tubulin-Different-Phenotype (%): 5%
  Total Cell Count: 160
[9]
  Population Apoptotic (%): 89%
  Population Fragmented Nuclei (%): 28%
  Population Healthy Nuclei (%): 60%
  Population Hoechst High Intensity Objects (%): 2%
  Population Membrane Permeable-Phenotype (%): 4%
  Population Mitochondria Different-Phenotype (%): 3%
  Population Mitotic Cells (%): 10%
  Population Normal (%): 97%
  Population Pyknosed Nuclei (%): 10%
  Population Tubulin-Different-Phenotype (%): 3%
  Total Cell Count: 262
[10]
  Population Apoptotic (%): 90%
  Population Fragmented Nuclei (%): 16%
  Population Healthy Nuclei (%): 73%
  Population Hoechst High Intensity Objects (%): 3%
  Population Membrane Permeable-Phenotype (%): 8%
  Population Mitochondria Different-Phenotype (%): 4%
  Population Mitotic Cells (%): 9%
  Population Normal (%): 96%
  Population Tubulin-Different-Phenotype (%): 6%
  Total Cell Count: 217
[11]
  Population Apoptotic (%): 90%
  Population Fragmented Nuclei (%): 21%
  Population Healthy Nuclei (%): 68%
  Population Hoechst High Intensity Objects (%): 2%
  Population Membrane Permeable-Phenotype (%): 8%
  Population Mitochondria Different-Phenotype (%): 3%
  Population Mitotic Cells (%): 9%
  Population Normal (%): 97%
  Population Pyknosed Nuclei (%): 10%
  Population Tubulin-Different-Phenotype (%): 4%
  Total Cell Count: 440
[12]
  Population Apoptotic (%): 95%
  Population Fragmented Nuclei (%): 14%
  Population Healthy Nuclei (%): 74%
  Population Hoechst High Intensity Objects (%): 1%
  Population Membrane Permeable-Phenotype (%): 10%
  Population Mitochondria Different-Phenotype (%): 1%
  Population Mitotic Cells (%): 4%
  Population Normal (%): 98%
  Population Pyknosed Nuclei (%): 11%
  Population Tubulin-Different-Phenotype (%): 3%
  Total Cell Count: 213
